# Screens from PubChem.
# An excerpt weighted towards active compounds, which were near 1.4% of everything screened.
# CAL PDZ FP-1 – CAL PDZ peptide-binding inhibitors, primary screen, biochemical, fluorescence polarization, Cer-tagged CAL PDZ, HTS; Golgi-associated PDZ and coiled-coil motif-containing protein (Homo sapiens), Q9HD26; purified CAL PDZ, TMR-peptide fluorescence polarization, 1 h; inhibition, % at 20 µM; 330,000 tested, 0.02% active;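 active means highest replicate inhibition of at least 40%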;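 further: plate controls were DMSO neutral control wells for no effect and unlabeled competitor peptide control wells for full effect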
#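 Assay system – tagged CAL PDZ protein CerCALP, purified · Timing – 1 h at RT · Compound – single point, 20 µM · Measured by – fluorescence polarization from S- and P-plane intensities, G-factor corrected · Evaluation – inhibition from polarization loss · Probe or stimulus – TMR reporter peptide T*-PRC34 · Buffer or medium – pH 7.4 phosphate-saline buffer, reducing agent, detergent, IgG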
# Tn7 DDE FP – inhibitors of Tn7 peptide binding to fibrin DD(E), primary screen, biochemical, fluorescence polarization, human fibrin, Tn7 probe. Fibrinogen beta chain (Homo sapiens), P02675. FP displacement of FITC-Tn7 peptide from fibrin DD(E); 0% = median of compound wells per plate. inhibition, % at 8.3 µM. 370,000 tested, 0.13% active. AID 720508, 2013;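 active means inhibition above the mean of compounds falling within the control limits plus 3 SD of them, cut at about 14% in these data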;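 further: 0% = plate median of compound wells and 100% = 10 µM Aha-Tn7 peptide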
# Target sequence (P02675 whole entry, looked up): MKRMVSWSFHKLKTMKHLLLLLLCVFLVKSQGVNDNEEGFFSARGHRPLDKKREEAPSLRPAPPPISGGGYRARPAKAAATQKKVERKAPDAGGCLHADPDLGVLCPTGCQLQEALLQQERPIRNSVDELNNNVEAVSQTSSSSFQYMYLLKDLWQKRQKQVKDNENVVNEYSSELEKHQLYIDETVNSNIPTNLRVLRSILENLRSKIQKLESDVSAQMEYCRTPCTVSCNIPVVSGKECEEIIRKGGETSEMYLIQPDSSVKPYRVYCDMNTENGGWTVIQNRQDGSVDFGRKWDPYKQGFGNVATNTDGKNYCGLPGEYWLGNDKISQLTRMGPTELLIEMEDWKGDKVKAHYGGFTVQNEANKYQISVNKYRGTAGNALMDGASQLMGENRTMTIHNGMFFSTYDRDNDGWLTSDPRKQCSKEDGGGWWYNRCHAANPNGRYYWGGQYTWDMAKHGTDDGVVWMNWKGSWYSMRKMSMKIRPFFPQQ
#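 Assay system: Human fibrin DD(E) protein | Medium: Tris buffer with calcium and detergent, pH 7.8 | Reagent: 0.1 µM fluorescent Tn7 | Compound dosing: Single point at 8.3 µM | Times: 10 min preincubation, 3 h with tracer, room temperature | Detection: Fluorescence polarization of the labelled Tn7 tracer | Controls: Aha-Tn7 high control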
# Tn6 DDE FP – inhibitors of Tn6 peptide binding to fibrin DD(E), primary screen, biochemical, fluorescence polarization, human fibrin, Tn6 probe; Fibrin DD(E) TRITC-Tn6 fluorescence polarization displacement; 370,000 tested, 0.21% active; inhibition, % at 8.3 µM; AID 720509, 2013;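 active means inhibition above a per-campaign cutoff: mean of compounds within control limits plus 3 SD, cut at about 15% in these data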;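 further: 0% = median of all compound wells on the plate and 100% = blocking peptide control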
# CAL PDZ FP-2 – untagged CAL PDZ binding inhibitors, primary screen, biochemical, fluorescence polarization, HTS | Golgi-associated PDZ and coiled-coil motif-containing protein (Homo sapiens), Q9HD26 | purified CAL PDZ, TMR-peptide fluorescence polarization, 1 h | inhibition, % at 24.9 µM | 300,000 tested, 0.92% active;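 active means mean inhibition of at least 30% with at least half of replicates also reaching 30%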;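 further: 0% = DMSO neutral control and 100% = excess unlabeled competitor peptide PRC23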
# Arr AP2 block – inhibitors of beta-arrestin/AP2 binding, primary screen, biochemical, GPCR trafficking, flow cytometry; 340,000 tested, 0.31% active; FITC-arrestin peptide / GST-AP2 beads; AP2 beta2 appendage carries R879A mutation; inhibition, % at 10 µM; beta-arrestin 1 C-terminal peptide binding to AP2 beta2-adaptin appendage (human);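 active means inhibition above a set limit, near 3 SD of compounds lacking own fluorescence, cut at about 54% in these data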;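 further: plate controls were DMSO wells for no effect and 5 µM unlabelled arrestin peptide for full effect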
#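 system = GST-tagged AP2 beta2-adaptin appendage (R879A) on 4 µm glutathione beads | reagent = FITC-labelled arrestin peptide probe, 50 nM final | schedule = compound with beads 12 min RT, then probe 1 h RT | signal = HyperCyt-sampled flow cytometry, FL1 channel, ex 488/em 535 nm | read-out = percent response from loss of bead-bound FITC fluorescence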
# Numbers without * were called inactive; nt = not tested or not shown.
SMILES,CAL PDZ FP-1,Tn7 DDE FP,Tn6 DDE FP,CAL PDZ FP-2,Arr AP2 block
COc1ccc(C(C)NC(=O)c2ccncc2)cc1OC (stereo not given),0,-6,1,76*,-12
COCCCN1CCC2(CCC(c3ccccc3)CC2)C1=O (stereo not given),nt,6,6,nt,nt
O=C1CC(c2ccc3c(c2)OCCO3)Oc2ccccc21 (stereo not given),-1,3,3,-3,27
Cn1c(=O)c(C(=O)NNC(=O)c2ccccc2Cl)c(O)c2ccccc21,-4,-1,-3,-3,24
COc1cc(/C=N/NC(=O)c2ccc(CN3C(=O)c4cccc5cccc3c45)cc2)cc(OC)c1O,6,-8,-16,50*,-1
CC(=O)N1CCN(C(=O)c2cc3ccccc3o2)CC1,-1,4,-10,10,20
O=C(CCCSc1nnnn1-c1cccc2ccccc12)c1ccc(F)cc1,nt,2,-2,46*,-4
c1cc(-c2nnc(-c3ccncc3)o2)ccn1,nt,-5,-2,49*,-8
O=C(/C=C/c1cccc2ccccc12)N1CCOCC1,-1,0,-3,49*,-7
CC(=O)N1CCCN(C(=O)c2ccc3nc(Cc4cccc(Cl)c4)oc3c2)CC1,0,-16,0,0,6
C=C1[C@@H](CCO)N(S(=O)C(C)(C)C)C[C@@H]1C (stereo not given in full),nt,-6,4,nt,nt
COCCNC(=O)C(=O)NCCN1CCNCC1,0,-8,7,88*,-12
COC(=O)c1cc(S(=O)(=O)Nc2ccsc2C(=O)OC)oc1C,-4,-4,2,33*,3
O=C(NCCc1ccccn1)c1ccc(OC2CCN(Cc3ccccn3)CC2)cc1,-2,5,0,-1,-7
CC1CC(C)CN(CCCNS(=O)(=O)c2cc3c(cc2Br)CCN3C(=O)C2CC2)C1 (stereo not given),nt,-4,1,nt,nt
COCCn1c(SCCCC(=O)c2ccc(Br)cc2)nnc1-c1ccncc1,-1,-8,2,-2,21
Cc1ccc(-c2nc3ncccn3c2NC(=O)c2cccc(C)c2)cc1,nt,-6,-12,nt,nt
COc1ccc(N2CCN(C(=O)CN3C(=O)NC4(CCCCCC4)C3=O)CC2)cc1,0,-7,2,59*,-9
COn1c(SCc2ccc(C)cc2C)nc2ccccc2c1=O,nt,6,5,48*,-2
COCC(C)N1CCC(Oc2cccc(C(=O)NCCc3ccccc3)c2)CC1 (stereo not given),0,-2,-4,49*,-16
CCN(CC)S(=O)(=O)c1ccc(N2CC(C(=O)NCCC3=CCCCC3)CC2=O)cc1 (stereo not given),-2,0,-10,45*,-7
Cc1ccc2c(Cl)c(C(=O)NCC(c3ccco3)N3CCCC3)sc2c1 (stereo not given),-2,-5,-1,75*,4
COC(=O)C1=C(O)/C(=C\c2ccc(OCC(=O)Nc3ccccc3OC)cc2)N=C1C,0,1,1,73*,-6
CC(CCc1ccccn1)C(=O)C(C)CCc1ccccn1 (stereo not given),-1,6,3,81*,-7
CN1CCN(c2nc3c(c(=O)[nH]c(=O)n3C)n2Cc2ccccc2F)CC1,-1,nt,nt,51*,-8
SMILES,CAL PDZ FP-1,Tn7 DDE FP,Tn6 DDE FP,CAL PDZ FP-2,Arr AP2 block
COc1ccccc1CNc1cccc(C)n1,nt,-6,-2,nt,nt
CCOCCc1nnc(NC(=O)CCC2CCCCC2)s1,-6,6,1,74*,-20
COc1cccc(C(=O)NCCN2C(=O)C3C4C=CC(C4)C3C2=O)c1 (stereo not given),nt,4,2,nt,nt
O=C1CCCCCC1C1(O)C(=O)Nc2ccc(Br)cc21 (stereo not given),-2,-2,-4,57*,-5
CCOC(=O)C1CCCN(C(c2ccccn2)c2c(C)[nH]c3ccccc23)C1 (stereo not given),-2,5,-1,119*,-1
Cc1cccc(NC(=O)N2CCC(N(C)CCC(C)C)CC2)c1,nt,-5,5,nt,nt
O=C(NC1CCCCN(Cc2cccc(Cl)c2)C1=O)c1cccc(F)c1 (stereo not given),nt,5,-6,nt,nt
O=C(OCC(=O)N1CCN(S(=O)(=O)c2ccc(Cl)cc2)CC1)C1CCC1,-1,4,-2,0,-5
O=C(CSc1nnc(-c2cccnc2)n1-c1ccc(Cl)cc1)Nc1ccc(S(=O)(=O)Nc2nccs2)cc1,nt,1,-5,nt,nt
CC(C1CC1)N(Cc1ccccc1)C(=S)Nc1ccccc1Cl (stereo not given),-1,-1,-7,88*,0
CCCC[C@@H](CCCc1ccc(F)cc1)CCC(=O)N(c1ccccc1)c1ccccc1,nt,6,3,nt,nt
COc1ccc(CNS(=O)(=O)/C=C/c2cc(C)ccc2CNC(=O)OC(C)(C)C)cc1,nt,-5,5,nt,nt
COc1ccc(-c2noc(C3CCCN(C(=O)Nc4ccc(Cl)cc4)C3)n2)cc1 (stereo not given),nt,0,2,nt,nt
CC1CCN(C(=O)COC(=O)c2ccc(N3CCCC3=O)cc2)CC1,-1,-7,5,46*,-8
O=C(CCN1N=C(c2ccccc2)CCC1=O)NCCCN1CCOCC1,-1,4,-8,64*,-7
CCOC(=O)C(NC(=O)c1ccccc1)(Nc1cccc(C)n1)C(F)(F)F (stereo not given),0,4,2,1,6
COC(=O)c1ccc2c(=O)n(Cc3ccc(C(=O)NCCCN4CCC(C)CC4)cc3)c(=S)[nH]c2c1,-3,1,-8,-7,-53
OCCC1CN(CC#Cc2ccccc2)CCN1C1CCCC1 (stereo not given),-2,6,0,91*,-6
Cc1ccc(C(C)C)c(OC/C(O)=C(\C#N)c2nc3ccccc3[nH]2)c1,0,-6,2,63*,-7
CCCCOCC1CN(CCCC)S(=O)(=O)c2c(cccc2Sc2ccc(SC)cc2)O1 (stereo not given),nt,-1,-8,nt,nt
CCC(C)(C(=O)NC1CCCCC1)N(C)C(=O)c1ccccn1 (stereo not given),0,-1,12,53*,-2
CC(=O)c1cccc(CN2CCN(CC=C(C)C)C(CCO)C2)c1 (stereo not given),nt,6,0,51*,5
O=c1c2cc3c(cc2[nH]c(=S)n1CCN1CCOCC1)OCO3,nt,-2,1,45*,-1
